Values belong to the molecule of their own block, whether it stands above or below them.
Experiments:
HL-60 = test: Anticancer activity against human HL60 cells by MTT assay; format: functional, cell-based
Method in brief: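 HL-60 cells grown in RPMI-1640 with 10% v/v FBS and 1% v/v L-glutamine, 37 °C, 5% CO2, kept below 1 × 10⁶ cells/mL, passages 5–15. Seeded at 2.5 × 10⁴/well in triplicate and exposed for 72 h to […]. DMSO final below 0.5% v/v. Read by MTT (4 h) then SDS/DMF lysis (4 h), A570/590, as % of vehicle. IC50 taken from inhibition curves; experiments repeated at least three times.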

Plasmodium falciparum [1] = test: Antimalarial activity against chloroquine-sensitive Plasmodium falciparum 3D7 by [3H]hypoxanthine uptake; format: functional, organism-based
PBMC = test: Toxicity in PBMC at 250 uM; format: cell-based
Plasmodium falciparum [2] = test: Antimalarial activity against chloroquine-resistant Plasmodium falciparum K1 by [3H]hypoxanthine uptake; format: functional, organism-based
[3] = Therapeutic index, ratio of IC50 for human HL60 cells to IC50 for Plasmodium falciparum; format: cell-based, HL-60; conditions: read-out: TI

SMILES: C[C@H]1[C@@H](CCNC(=O)NCC[C@H]2O[C@@H]3O[C@@]4(C)CC[C@H]5[C@H](C)CC[C@@H]([C@H]2C)[C@@]35OO4)O[C@@H]2O[C@@]3(C)CC[C@H]4[C@H](C)CC[C@@H]1[C@@]24OO3
IC50 (HL-60): > 100000 nM
IC50 (Plasmodium falciparum [1]): > 60 nM

SMILES: C[C@H]1[C@@H](CCOC(=O)OCC[C@H]2O[C@@H]3O[C@@]4(C)CC[C@H]5[C@H](C)CC[C@@H]([C@H]2C)[C@@]35OO4)O[C@@H]2O[C@@]3(C)CC[C@H]4[C@H](C)CC[C@@H]1[C@@]24OO3
IC50 (HL-60): > 100000 nM
IC50 (Plasmodium falciparum [1]): 4.6 nM

SMILES: COP(=O)(OCCC[C@H]1O[C@@H]2O[C@@]3(C)CC[C@H]4[C@H](C)CC[C@@H]([C@H]1C)[C@@]24OO3)OCCC[C@H]1O[C@@H]2O[C@@]3(C)CC[C@H]4[C@H](C)CC[C@@H]([C@H]1C)[C@@]24OO3
IC50 (HL-60): 50 nM
IC50 (Plasmodium falciparum [1]): 4.8 nM

SMILES: C[C@H]1[C@@H](CCN2CCC(C3CCN(CC[C@H]4O[C@@H]5O[C@@]6(C)CC[C@H]7[C@H](C)CC[C@@H]([C@H]4C)[C@@]57OO6)CC3)CC2)O[C@@H]2O[C@@]3(C)CC[C@H]4[C@H](C)CC[C@@H]1[C@@]24OO3
IC50 (HL-60): 400 nM
IC50 (Plasmodium falciparum [1]): 0.46 nM

SMILES: C[C@@H]1[C@@H](COP(=O)(OC[C@H]2O[C@@H]3O[C@@]4(C)CC[C@H]5[C@H](C)CC[C@@H]([C@@H]2C)[C@@]35OO4)Oc2ccccc2)O[C@@H]2O[C@@]3(C)CC[C@H]4[C@H](C)CC[C@@H]1[C@@]24OO3
IC50 (HL-60): 1040 nM
IC50 (Plasmodium falciparum [1]): 6 nM

SMILES: C[C@H]1[C@@H](CCCOP(=O)(OCCC[C@H]2O[C@@H]3O[C@@]4(C)CC[C@H]5[C@H](C)CC[C@@H]([C@H]2C)[C@@]35OO4)Oc2ccccc2)O[C@@H]2O[C@@]3(C)CC[C@H]4[C@H](C)CC[C@@H]1[C@@]24OO3
IC50 (HL-60): 250 nM
IC50 (Plasmodium falciparum [1]): 0.21 nM

SMILES: C[C@H]1[C@@H](CCNC(=O)C[C@H]2O[C@@H]3O[C@@]4(C)CC[C@H]5[C@H](C)CC[C@@H]([C@H]2C)[C@@]35OO4)O[C@@H]2O[C@@]3(C)CC[C@H]4[C@H](C)CC[C@@H]1[C@@]24OO3
IC50 (HL-60): 100 nM
IC50 (Plasmodium falciparum [1]): 0.03 nM

SMILES: COP(=O)(OC[C@H]1O[C@@H]2O[C@@]3(C)CC[C@H]4[C@H](C)CC[C@@H]([C@@H]1C)[C@@]24OO3)OC[C@H]1O[C@@H]2O[C@@]3(C)CC[C@H]4[C@H](C)CC[C@@H]([C@@H]1C)[C@@]24OO3
IC50 (HL-60): 770 nM
IC50 (Plasmodium falciparum [1]): 4.8 nM

SMILES: COP(=O)(OCC[C@H]1O[C@@H]2OC3(C)CC[C@H]4[C@H](C)CC[C@@H]([C@H]1C)[C@@]24OO3)OCC[C@H]1O[C@@H]2OC3(C)CC[C@H]4[C@H](C)CC[C@@H]([C@H]1C)[C@@]24OO3 (single isomer, unassigned)
Activity (PBMC): Non-toxic
IC50 (HL-60): 70 nM
IC50 (Plasmodium falciparum [2]): 0.2 nM
selectivity ratio [3]: > 500

SMILES: C[C@H]1[C@@H](CCOP(=O)(OCC[C@H]2O[C@@H]3OC4(C)CC[C@H]5[C@H](C)CC[C@@H]([C@H]2C)[C@@]35OO4)Oc2ccccc2)O[C@@H]2OC3(C)CC[C@H]4[C@H](C)CC[C@@H]1[C@@]24OO3 (single isomer, unassigned)
Activity (PBMC): Non-toxic
IC50 (HL-60): 270 nM
IC50 (Plasmodium falciparum [2]): 0.5 nM
selectivity ratio [3]: > 500

SMILES: CO[C@H]1O[C@@H]2O[C@@]3(C)CC[C@H]4[C@H](C)CC[C@@H]([C@H]1C)[C@@]24OO3 [ARTEMETHER]
IC50 (Plasmodium falciparum [1]): 2.11 nM
IC50 (Plasmodium falciparum [2]): 3.53 nM

SMILES: C[C@@H]1CC[C@H]2[C@@H](C)C(=O)O[C@@H]3O[C@@]4(C)CC[C@@H]1[C@]32OO4 [ARTEMISININ]
IC50 (Plasmodium falciparum [1]): 12.3 nM

IC50 (HL-60): 2410 nM
SMILES: C[C@H]1[C@@H](O)O[C@@H]2O[C@@]3(C)CC[C@H]4[C@H](C)CC[C@@H]1[C@@]24OO3 [ARTENIMOL]

IC50 (HL-60): 18 nM
SMILES: COc1cccc2c1C(=O)c1c(O)c3c(c(O)c1C2=O)C[C@@](O)(C(=O)CO)C[C@@H]3O[C@H]1C[C@H](N)[C@H](O)[C@H](C)O1 [DOXORUBICIN]

— ChEMBL document CHEMBL1143376, “Synthesis and biological evaluation of extraordinarily potent C-10 carba artemisinin dimers against P. falciparum malaria parasites and HL-60 cancer cells” (Bioorg Med Chem, 2009)
